The source made the active and inactive calls. The rule behind the calls is not given here.
What was measured:
[1] = molecular target: T1, Retinol-binding protein 4 (Homo sapiens, UniProt P02753); experiment: Binding affinity to His-tagged recombinant human sRBP expressed in Escherichia coli BL21(DE3) assessed as disruption of sRBP-TTR protein interaction after 1 hr by SDS-PAGE and silver staining method
Summary of the method: (§1)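 Compound was 100 μM, or 1, 10, 20, 50 and 100 μM for dose–response. Control was 10 μM ROH with no compound. Released free sRBP in the flow-through was analysed by SDS-PAGE; each run done at least three times.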

[2] = molecular target: T1, Retinol-binding protein 4; experiment: Binding affinity to His-tagged recombinant human sRBP expressed in Pichia pastoris assessed as apparent dissociation constant after 5 mins by fluorescence spectrophotometric analysis; details: read-out: Kd(app)
[3] = molecular target: T1, Retinol-binding protein 4; experiment: Antagonist activity at His-tagged recombinant human sRBP […] assessed as disruption of ROH-sRBP-TTR protein interaction after 2 hr by TR-FRET assay relative to control; assay type: functional
Summary of the method: (§2)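 Apo His-sRBP (P. pastoris-expressed), 5 nM, with 100 nM biotinylated native TTR, 100 nM streptavidin-APC and 1 nM europium anti-His antibody. Inhibitor held at 10 μM while ROH was titrated, in 20 mM Tris-HCl pH 7.4, 150 mM NaCl, 1 mM EDTA, 0.01% BSA, 0.02% Tween 20.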

[4] = molecular target: T1, Retinol-binding protein 4; experiment: Binding affinity to immobilized His-tagged recombinant human sRBP assessed as inhibition of sRBP and detergent treated HEK293 membrane interaction at 10 uM after 1 hr by surface plasmon resonance assay
[5] = molecular target: T1, Retinol-binding protein 4; experiment: Antagonist activity at His-tagged recombinant human sRBP […] assessed as disruption of ROH-sRBP-TTR protein interaction after 2 hr by TR-FRET assay; assay type: functional; summary of the method: as §2
[6] = molecular target: T1, Retinol-binding protein 4; experiment: Binding affinity to His-tagged recombinant human sRBP expressed in Escherichia coli BL21(DE3) assessed as disruption of sRBP-TTR protein interaction at 1 to 100 uM after 1 hr by SDS-PAGE and silver staining method; summary of the method: as §1
[7] = molecular target: T1, Retinol-binding protein 4; experiment: Antagonist activity at His-tagged recombinant human sRBP expressed in Escherichia coli BL21(DE3) assessed as disruption of sRBP-TTR protein interaction after 2 hr by surface plasmon resonance assay; assay type: functional
Summary of the method: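 SPR run at 25 °C on a Ni-NTA chip in HBS with 50 μM EDTA at 10 μL/min. Nickel activation, 5 min capture of 200 nM His-sRBP, 1 min compound pulse, then 5 min injection of 1 μM native untagged TTR preincubated with compound at 10 μM. Reference-surface corrected; regenerated with 0.3 mM EDTA; repeated three to five times.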

[8] = molecular target: T1, Retinol-binding protein 4; experiment: Binding affinity to His-tagged recombinant human sRBP expressed in Escherichia coli BL21(DE3) assessed as disruption of sRBP-TTR protein interaction at 100 uM after 1 hr by SDS-PAGE and silver staining method relative to 10 uM ROH; summary of the method: as §1

Structure (SMILES)	Activity [1]	Activity [6]	also measured
CC1=C(/C=C/C(C)=C/C=C/C(C)=C/C(=O)N2CCCC3CCCCC32)C(C)(C)CCC1 (stereo not drawn)	Active	–	–
CC1=C(/C=C/C(C)=C/C=C/C(C)=C/C(=O)Nc2ccc(N(C)C)cc2)C(C)(C)CCC1	Dose-dependent effect	–	Kd [2]: 0.098 µM; Ratio EC50 [3]: 15; Activity [4]: Active; EC50 [5]: 0.954 µM
COCCOc1ccc(NC(=O)/C=C(C)/C=C/C=C(C)/C=C/C2=C(C)CCCC2(C)C)cc1	Active	–	–
CC1=C(/C=C/C(C)=C/C=C/C(C)=C/C(=O)Nc2ccc(OCC(=O)N(C)C)cc2)C(C)(C)CCC1	Active	–	–
CC1=C(/C=C/C(C)=C/C=C/C(C)=C/C(=O)NCc2ccccn2)C(C)(C)CCC1	Active	–	–
CC(C)CCC(=O)Nc1ccc(O)cc1	–	inactive	–
CC1=C(/C=C/C(C)=C/C=C/C(C)=C/C(=O)N2CCC(O)CC2)C(C)(C)CCC1	Active	–	–
CC(C)c1ccc(CCCC(=O)Nc2ccc(O)cc2)cc1	–	inactive	–
CC1=C(/C=C/C(C)=C/C=C/C(C)=C/C(=O)Nc2ccc(OCC(=O)N3CCCCC3)cc2)C(C)(C)CCC1	Active	–	–
CC1=C(/C=C/C(C)=C/C=C/C(C)=C/C(=O)NCC2CC2)C(C)(C)CCC1	Active	–	–
CC1=C(/C=C/C(C)=C/C=C/C(C)=C/C(=O)N2CCC(CCO)CC2)C(C)(C)CCC1	Active	–	–
CC1=C(/C=C/C(C)=C/C=C/C(C)=C/C(=O)Nc2ccc(OCC(=O)O)cc2)C(C)(C)CCC1	Active	–	–
COc1ccccc1CNC(=O)/C=C(C)/C=C/C=C(C)/C=C/C1=C(C)CCCC1(C)C	Active	–	–
CC1=C(/C=C/C(C)=C/C=C/C(C)=C/C(=O)NC2CC2)C(C)(C)CCC1	Active	–	–
CC1=C(/C=C/C(C)=C/C=C/C(C)=C/C(=O)NCc2cccnc2)C(C)(C)CCC1	Active	–	–
O=C(Cc1ccccc1)Nc1ccc(O)cc1	–	inactive	–
O=C(CCCCCc1ccccc1)Nc1ccc(O)cc1	–	inactive	–
COc1ccc(CCC(=O)Nc2ccc(O)cc2)cc1	–	inactive	–
CC1=C(/C=C/C(C)=C/C=C/C(C)=C/C(=O)NCc2ccc(F)cc2)C(C)(C)CCC1	Active	–	–
CC1=C(/C=C/C(C)=C/C=C/C(C)=C/C(=O)N2CCC(O)(c3ccccc3)CC2)C(C)(C)CCC1	Active	–	–
CC1=C(/C=C/C(C)=C/C=C/C(C)=C/C(=O)NCc2ccc(Cl)cc2)C(C)(C)CCC1	Active	–	–
CCOc1ccc(NC(=O)/C=C(C)/C=C/C=C(C)/C=C/C2=C(C)CCCC2(C)C)cc1	Active	–	–
CC1=C(/C=C/C(C)=C/C=C/C(C)=C/C(=O)NCc2ccc(Oc3ccccc3)cc2)C(C)(C)CCC1	Active	–	–

Structure (SMILES)	Activity [1]	Activity [6]	also measured
CC1=C(/C=C/C(C)=C/C=C/C(C)=C/C(=O)N2CCN(c3ccc(C)cc3)CC2)C(C)(C)CCC1	Active	–	–
CC1=C(/C=C/C(C)=C/C=C/C(C)=C/C(=O)N2CCC3CCCCC3C2)C(C)(C)CCC1 (stereo not drawn)	Active	–	–
CC(C)(C)CC(=O)Nc1ccc(O)cc1	–	inactive	–
CC1=C(/C=C/C(C)=C/C=C/C(C)=C/C(=O)N2CCS(=O)(=O)CC2)C(C)(C)CCC1	Active	–	–
COC(=O)COc1ccc(NC(=O)/C=C(C)/C=C/C=C(C)/C=C/C2=C(C)CCCC2(C)C)cc1	Active	–	Kd [2]: 0.131 µM; Ratio EC50 [3]: 15; Activity [4]: Active; Activity [7]: inactive; EC50 [5]: 1.26 µM
CC1=C(/C=C/C(C)=C/C=C/C(C)=C/C(=O)N2CCCCC2)C(C)(C)CCC1	Active	–	–
COc1cccc(CNC(=O)/C=C(C)/C=C/C=C(C)/C=C/C2=C(C)CCCC2(C)C)c1	Active	–	–
CC(CCCC(C)CC(=O)Nc1ccc(O)cc1)CCC1C(C)CCCC1(C)C (stereo not drawn)	Active	–	–
CC1=C(/C=C/C(C)=C/C=C/C(C)=C/C(=O)Nc2ccc3c(c2)OCO3)C(C)(C)CCC1	Active	–	–
CC1=C(/C=C/C(C)=C/C=C/C(C)=C/C(=O)N2CCC(Cc3ccccc3)CC2)C(C)(C)CCC1	Active	–	–
COCCC(=O)Nc1ccc(O)cc1	–	inactive	–
CC1=C(/C=C/C(C)=C/C=C/C(C)=C/C(=O)NCCCOc2ccccc2)C(C)(C)CCC1	Active	–	–
CC1=C(/C=C/C(C)=C/C=C/C(C)=C/C(=O)Nc2ccc(OCC(=O)NCCO)cc2)C(C)(C)CCC1	Active	–	–
COc1ccc(CNC(=O)/C=C(C)/C=C/C=C(C)/C=C/C2=C(C)CCCC2(C)C)cc1	Active	–	–
CC1=C(/C=C/C(C)=C/C=C/C(C)=C/C(=O)NCc2ccccc2)C(C)(C)CCC1	Active	–	–
COCCOCC(=O)Nc1ccc(O)cc1	–	inactive	–
CC(C)CC(=O)Nc1ccc(O)cc1	–	inactive	–
CC1=C(/C=C/C(C)=C/C=C/C(C)=C/C(=O)NCc2ccc3c(c2)OCO3)C(C)(C)CCC1	Active	–	–
CC(C)CCCC(=O)Nc1ccc(O)cc1	–	inactive	–
CC1=C(/C=C/C(C)=C/C=C/C(C)=C/C(=O)N2CCOCC2)C(C)(C)CCC1	Active	–	Kd [2]: 0.227 µM; Ratio EC50 [3]: 2; Activity [4]: Active; EC50 [5]: 0.154 µM
C=CC(=O)Nc1ccc(O)cc1	–	inactive	–
COc1cc(NC(=O)/C=C(C)/C=C/C=C(C)/C=C/C2=C(C)CCCC2(C)C)cc(OC)c1OC	Active	–	–
O=C(CCc1ccccc1)Nc1ccc(O)cc1	–	inactive	–

Structure (SMILES)	Activity [1]	Activity [6]	also measured
CC1=C(/C=C/C(C)=C/C=C/C(C)=C\C(=O)Nc2ccc(O)cc2)C(C)(C)CCC1	Active	–	Activity [4]: Active
CC1=C(/C=C/C(C)=C/C=C/C(C)=C/C(=O)Nc2ccc(O)cc2)C(C)(C)CCC1	–	–	Activity [4]: inactive; fold change (FC) [8]: 3; Activity [7]: Active
O=C(CCCCc1ccccc1)Nc1ccc(O)cc1	–	inactive	–
CC1=C(/C=C/C(C)=C/C=C/C(C)=C/C(=O)N2CCCCCC2)C(C)(C)CCC1	Active	–	–
COc1ccc(CCCC(=O)Nc2ccc(O)cc2)cc1	–	inactive	–
COc1ccc(CC(=O)Nc2ccc(O)cc2)cc1	–	inactive	–
CC1=C(/C=C/C(C)=C/C=C/C(C)=C/C(=O)NCC(O)CO)C(C)(C)CCC1 (stereo not drawn)	Active	–	Kd [2]: 0.178 µM; Ratio EC50 [3]: 2; Activity [4]: Active; EC50 [5]: 0.171 µM
CC1=C(/C=C/C(C)=C/C=C/C(C)=C/C(=O)NCCC(C)(C)C)C(C)(C)CCC1	Active	–	–
CC1=C(/C=C/C(C)=C/C=C/C(C)=C/C(=O)N2CCC(F)CC2)C(C)(C)CCC1	Active	–	–
CCOC(=O)CNC(=O)/C=C(C)/C=C/C=C(C)/C=C/C1=C(C)CCCC1(C)C	Active	–	–
COc1ccc(NC(=O)/C=C(C)/C=C/C=C(C)/C=C/C2=C(C)CCCC2(C)C)cc1	Active	–	–
CC1=C(/C=C/C(C)=C/C=C/C(C)=C/C(=O)Nc2ccccc2)C(C)(C)CCC1	Active	–	–
O=C(CCCc1ccccc1)Nc1ccc(O)cc1	–	inactive	–
CC1=C(/C=C/C(C)=C/C=C/C(C)=C/C(=O)NCCO)C(C)(C)CCC1	Active	–	Kd [2]: 0.214 µM; Ratio EC50 [3]: 2; Activity [4]: Active; EC50 [5]: 0.145 µM
CC(C)c1ccc(CCC(=O)Nc2ccc(O)cc2)cc1	–	inactive	–
COc1cccc(NC(=O)/C=C(C)/C=C/C=C(C)/C=C/C2=C(C)CCCC2(C)C)c1	Active	–	–
CC1=C(/C=C/C(C)=C/C=C/C(C)=C/C(=O)NC2CCCCC2)C(C)(C)CCC1	Active	–	–
CC(C)(C)C(=O)Nc1ccc(O)cc1	–	inactive	–
CC1=C(/C=C/C(C)=C/C=C/C(C)=C/C(=O)N2CCC(F)(F)CC2)C(C)(C)CCC1	Active	–	–
CC(C)=CCC/C(C)=C/C(=O)Nc1ccc(O)cc1	–	inactive	–
CC1=C(/C=C/C(C)=C/C=C/C(C)=C/C(=O)N2CCCOCC2)C(C)(C)CCC1	Active	–	–
CCCCC(=O)Nc1ccc(O)cc1	–	inactive	–
CC(C)=CC(=O)Nc1ccc(O)cc1	–	inactive	–

From ChEMBL document CHEMBL1800068 (J Med Chem, 2011)
